# Experimental data: ChEMBL document CHEMBL1123146, “Design, synthesis, and evaluation of omega-iodovinyl- and omega-iodoalkyl-substituted methyl-branched long-chain fatty acids” (J Med Chem, 1985)
# Tests used:
# Rattus norvegicus [1] = experiment: Distribution of radioactivity was measured in thyroid tissue of unfasted Fischer 344 rats administered intravenously after 5 minutes (radiolabeled with [125I]-; format: ADME, organism-based, Thyroid gland; details: in vivo, iv
# Outline: (§1)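 Female Fischer 344 rats, 10–12 weeks old (170–200 g), with food and water ad libitum, five per time point. The radioiodinated fatty acid was dissolved in ethanol, added to 6% BSA at ~40 °C (final 10% ethanol), filtered, and injected into a lateral tail vein (0.5 mL) under ether anesthesia. Blood was taken by cardiac puncture; organs were rinsed, blotted, weighed and gamma-counted against injectate standards. Output is % injected dose/g.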
# Rattus norvegicus [2] = experiment: Distribution of radioactivity was measured in liver tissue of unfasted Fischer 344 rats administered intravenously after 2 minutes (radiolabeled with [125I]-; format: ADME, organism-based; details: in vivo, iv; outline: as §1
# Rattus norvegicus [3] = experiment: Distribution of radioactivity was measured in kidney tissue of unfasted Fischer 344 rats administered intravenously after 15 minutes (radiolabeled with [125I]-; format: ADME, organism-based; details: in vivo, iv, 0.25 h; outline: as §1
# Rattus norvegicus [4] = species: Rattus norvegicus; experiment: Specific activity was determined with radioiodinated iodine-125; format: functional
# Rattus norvegicus [5] = experiment: Mean heart/blood tissue of unfasted Fischer 344 rats administered intravenous after 60 minutes (radiolabeled with [125I]-; format: ADME, organism-based; details: other tissue, 1 h
# Outline: (§2)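 Female Fischer 344 rats (10-12 weeks, 170-200 g), fed ad libitum before and during the experiment, five per time point. The radioiodinated fatty acid was dissolved in 0.5 mL absolute ethanol, added dropwise to stirred 6% BSA at ~40 °C (final ethanol 10%), filtered at 0.22 µm, and injected in 0.5 mL into a lateral tail vein under ether anesthesia.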
# Rattus norvegicus [6] = experiment: Distribution of radioactivity was measured in blood tissue of unfasted Fischer 344 rats administered intravenously after 2 minutes (radiolabeled with [125I]-; format: ADME, organism-based; details: in vivo, iv; outline: as §1
# Rattus norvegicus [7] = experiment: Distribution of radioactivity was measured in liver tissue of unfasted Fischer 344 rats administered intravenously after 5 minutes (radiolabeled with [125I]-; format: ADME, organism-based; details: in vivo, iv; outline: as §1
# Rattus norvegicus [8] = experiment: Mean heart/blood tissue of unfasted Fischer 344 rats administered intravenous after 30 minutes (radiolabeled with [125I]-; format: ADME, organism-based; details: in vivo, 0.5 h; outline: as §2
# Rattus norvegicus [9] = experiment: Mean heart/blood tissue of unfasted Fischer 344 rats administered intravenous after 15 minutes (radiolabeled with [125I]-; format: ADME, organism-based; details: in vivo, 0.25 h; outline: as §2
# Rattus norvegicus [10] = experiment: Distribution of radioactivity was measured in blood tissue of unfasted Fischer 344 rats administered intravenously after 30 minutes (radiolabeled with [125I]-; format: ADME, organism-based; details: in vivo, iv, 0.5 h; outline: as §1
# Rattus norvegicus [11] = experiment: Distribution of radioactivity was measured in heart tissue of unfasted Fischer 344 rats administered intravenously after 2 minutes (radiolabeled with [125I]-; format: ADME, organism-based; details: in vivo, iv; outline: as §1
# Rattus norvegicus [12] = experiment: Distribution of radioactivity was measured in lung tissue of unfasted Fischer 344 rats administered intravenously after 60 minutes (radiolabeled with [125I]-; format: ADME, organism-based; details: in vivo, iv, 1 h; outline: as §1
# Rattus norvegicus [13] = experiment: Distribution of radioactivity was measured in heart tissue of unfasted Fischer 344 rats administered intravenously after 60 minutes (radiolabeled with [125I]-; format: ADME, organism-based; details: in vivo, iv, 1 h; outline: as §1
# Rattus norvegicus [14] = experiment: Mean heart/blood tissue of unfasted Fischer 344 rats administered intravenous after 5 minutes (radiolabeled with [125I]-; format: ADME, organism-based; details: in vivo; outline: as §2
# Rattus norvegicus [15] = experiment: Distribution of radioactivity was measured in lung tissue of unfasted Fischer 344 rats administered intravenously after 15 minutes (radiolabeled with [125I]-; format: ADME, organism-based; details: in vivo, iv, 0.25 h; outline: as §1
# Rattus norvegicus [16] = experiment: Distribution of radioactivity was measured in heart tissue of unfasted Fischer 344 rats administered intravenously after 5 minutes (radiolabeled with [125I]-; format: ADME, organism-based; details: in vivo, iv; outline: as §1
# Rattus norvegicus [17] = experiment: Distribution of radioactivity was measured in liver tissue of unfasted Fischer 344 rats administered intravenously after 60 minutes (radiolabeled with [125I]-; format: ADME, organism-based; details: in vivo, iv, 1 h; outline: as §1
# Rattus norvegicus [18] = experiment: Mean heart/blood tissue of unfasted Fischer 344 rats administered intravenous after 2 minutes (radiolabeled with [125I]-; format: ADME, organism-based; details: in vivo; outline: as §2
# Rattus norvegicus [19] = experiment: Distribution of radioactivity was measured in heart tissue of unfasted Fischer 344 rats administered intravenously after 30 minutes (radiolabeled with [125I]-; format: ADME, organism-based; details: in vivo, iv, 0.5 h; outline: as §1
# Rattus norvegicus [20] = experiment: Distribution of radioactivity was measured in liver tissue of unfasted Fischer 344 rats administered intravenously after 30 minutes (radiolabeled with [125I]-; format: ADME, organism-based; details: in vivo, iv, 0.5 h; outline: as §1
# Rattus norvegicus [21] = experiment: Distribution of radioactivity was measured in liver tissue of unfasted Fischer 344 rats administered intravenously after 15 minutes (radiolabeled with [125I]-; format: ADME, organism-based; details: in vivo, iv, 0.25 h; outline: as §1
# Rattus norvegicus [22] = experiment: Distribution of radioactivity was measured in blood tissue of unfasted Fischer 344 rats administered intravenously after 5 minutes (radiolabeled with [125I]-; format: ADME, organism-based; details: in vivo, iv; outline: as §1
# Rattus norvegicus [23] = experiment: Distribution of radioactivity was measured in lung tissue of unfasted Fischer 344 rats administered intravenously after 5 minutes (radiolabeled with [125I]-; format: ADME, organism-based; details: in vivo, iv; outline: as §1
# Rattus norvegicus [24] = experiment: Distribution of radioactivity was measured in lung tissue of unfasted Fischer 344 rats administered intravenously after 2 minutes (radiolabeled with [125I]-; format: ADME, organism-based; details: in vivo, iv; outline: as §1
# Rattus norvegicus [25] = experiment: Distribution of radioactivity was measured in blood tissue of unfasted Fischer 344 rats administered intravenously after 60 minutes (radiolabeled with [125I]-; format: ADME, organism-based; details: in vivo, iv, 1 h; outline: as §1
# Rattus norvegicus [26] = experiment: Distribution of radioactivity was measured in thyroid tissue of unfasted Fischer 344 rats administered intravenously after 15 minutes (radiolabeled with [125I]-; format: ADME, organism-based, Thyroid gland; details: in vivo, iv, 0.25 h; outline: as §1
# Rattus norvegicus [27] = experiment: Distribution of radioactivity was measured in kidney tissue of unfasted Fischer 344 rats administered intravenously after 5 minutes (radiolabeled with [125I]-; format: ADME, organism-based; details: in vivo, iv; outline: as §1
# Rattus norvegicus [28] = experiment: Distribution of radioactivity was measured in lung tissue of unfasted Fischer 344 rats administered intravenously after 30 minutes (radiolabeled with [125I]-; format: ADME, organism-based; details: in vivo, iv, 0.5 h; outline: as §1
# Rattus norvegicus [29] = experiment: Distribution of radioactivity was measured in thyroid tissue of unfasted Fischer 344 rats administered intravenously after 30 minutes (radiolabeled with [125I]-; format: ADME, organism-based, Thyroid gland; details: in vivo, iv, 0.5 h; outline: as §1
# Rattus norvegicus [30] = experiment: Distribution of radioactivity was measured in heart tissue of unfasted Fischer 344 rats administered intravenously after 15 minutes (radiolabeled with [125I]-; format: ADME, organism-based; details: in vivo, iv, 0.25 h; outline: as §1
# Rattus norvegicus [31] = experiment: Distribution of radioactivity was measured in blood tissue of unfasted Fischer 344 rats administered intravenously after 15 minutes (radiolabeled with [125I]-; format: ADME, organism-based; details: in vivo, iv, 0.25 h; outline: as §1
# Rattus norvegicus [32] = experiment: Distribution of radioactivity was measured in kidney tissue of unfasted Fischer 344 rats administered intravenously after 2 minutes (radiolabeled with [125I]-; format: ADME, organism-based; details: in vivo, iv; outline: as §1
# Rattus norvegicus [33] = experiment: Distribution of radioactivity was measured in thyroid tissue of unfasted Fischer 344 rats administered intravenously after 60 minutes (radiolabeled with [125I]-; format: ADME, organism-based, Thyroid gland; details: in vivo, iv, 1 h; outline: as §2
# Rattus norvegicus [34] = experiment: Distribution of radioactivity was measured in kidney tissue of unfasted Fischer 344 rats administered intravenously after 30 minutes (radiolabeled with [125I]-; format: ADME, organism-based; details: in vivo, iv, 0.5 h; outline: as §1
# Rattus norvegicus [35] = experiment: Distribution of radioactivity was measured in kidney tissue of unfasted Fischer 344 rats administered intravenously after 60 minutes (radiolabeled with [125I]-; format: ADME, organism-based; details: in vivo, iv, 1 h; outline: as §1
# Rattus norvegicus [36] = experiment: Distribution of radioactivity was measured in thyroid tissue of unfasted Fischer 344 rats administered intravenously after 2 minutes (radiolabeled with [125I]-; format: ADME, organism-based, Thyroid gland; details: in vivo, iv; outline: as §1
# Rattus norvegicus [37] = species: Rattus norvegicus; experiment: Specific activity was determined with radioiodinated iodine-123; format: functional
compound,measurement,setting,value
O=C(O)CCCCCCCCCCCCCCCC/C=C/I,Distribution,Rattus norvegicus [1],8.73%
same,Distribution,Rattus norvegicus [2],6.91%
same,Distribution,Rattus norvegicus [3],0.73%
same,Specific activity,Rattus norvegicus [4],1.77 Ci mM-1
same,Distribution,Rattus norvegicus [5],10.9%
same,Distribution,Rattus norvegicus [6],0.45%
same,Distribution,Rattus norvegicus [7],6.45%
same,Distribution,Rattus norvegicus [8],7.4%
same,Distribution,Rattus norvegicus [9],8.6%
same,Distribution,Rattus norvegicus [10],0.51%
same,Distribution,Rattus norvegicus [11],4.44%
same,Distribution,Rattus norvegicus [12],0.86%
same,Distribution,Rattus norvegicus [13],3.4%
same,Distribution,Rattus norvegicus [14],12.4%
same,Distribution,Rattus norvegicus [15],0.92%
same,Distribution,Rattus norvegicus [16],3.72%
same,Distribution,Rattus norvegicus [17],3.79%
same,Distribution,Rattus norvegicus [18],9.9%
same,Distribution,Rattus norvegicus [19],3.79%
same,Distribution,Rattus norvegicus [20],5.72%
same,Distribution,Rattus norvegicus [21],5.88%
same,Distribution,Rattus norvegicus [22],0.3%
same,Distribution,Rattus norvegicus [23],0.97%
same,Distribution,Rattus norvegicus [24],1.16%
same,Distribution,Rattus norvegicus [25],0.31%
same,Distribution,Rattus norvegicus [26],15.7%
same,Distribution,Rattus norvegicus [27],0.82%
same,Distribution,Rattus norvegicus [28],1%
same,Distribution,Rattus norvegicus [29],21.9%
same,Distribution,Rattus norvegicus [30],3%
same,Distribution,Rattus norvegicus [31],0.35%
same,Distribution,Rattus norvegicus [32],0.85%
same,Distribution,Rattus norvegicus [33],43.5%
same,Distribution,Rattus norvegicus [34],0.76%
same,Distribution,Rattus norvegicus [35],0.67%
same,Distribution,Rattus norvegicus [36],7.91%
same,Specific activity,Rattus norvegicus [37],2.21 Ci mM-1
CC(CCCCCCCCCCCCCC/C=C/I)CC(=O)O (centres undefined),Distribution,Rattus norvegicus [1],9.49%
same,Distribution,Rattus norvegicus [2],8.32%
same,Distribution,Rattus norvegicus [3],0.66%
same,Specific activity,Rattus norvegicus [4],7.08 Ci mM-1
same,Distribution,Rattus norvegicus [5],8.3%
same,Distribution,Rattus norvegicus [6],1.05%
same,Distribution,Rattus norvegicus [7],7.81%
same,Distribution,Rattus norvegicus [8],6.9%
same,Distribution,Rattus norvegicus [9],7.4%
same,Distribution,Rattus norvegicus [10],0.59%
same,Distribution,Rattus norvegicus [11],3.93%
same,Distribution,Rattus norvegicus [12],0.73%
same,Distribution,Rattus norvegicus [13],3.08%
same,Distribution,Rattus norvegicus [14],5.6%
same,Distribution,Rattus norvegicus [15],0.83%
same,Distribution,Rattus norvegicus [16],3.74%
same,Distribution,Rattus norvegicus [17],4.73%
same,Distribution,Rattus norvegicus [18],3.7%
same,Distribution,Rattus norvegicus [19],4.12%
same,Distribution,Rattus norvegicus [20],5.97%
same,Distribution,Rattus norvegicus [21],8.44%
same,Distribution,Rattus norvegicus [22],0.67%
same,Distribution,Rattus norvegicus [23],1.18%
same,Distribution,Rattus norvegicus [24],1.42%
same,Distribution,Rattus norvegicus [25],0.37%
same,Distribution,Rattus norvegicus [26],16.9%
same,Distribution,Rattus norvegicus [27],0.92%
same,Distribution,Rattus norvegicus [28],0.89%
same,Distribution,Rattus norvegicus [29],29.4%
same,Distribution,Rattus norvegicus [30],3.47%
same,Distribution,Rattus norvegicus [31],0.41%
same,Distribution,Rattus norvegicus [32],0.95%
same,Distribution,Rattus norvegicus [33],65.4%
same,Distribution,Rattus norvegicus [34],0.71%
same,Distribution,Rattus norvegicus [35],0.67%
same,Distribution,Rattus norvegicus [36],7.21%
same,Specific activity,Rattus norvegicus [37],4.98 Ci mM-1
